Measurements reported in publication PMC4764504 (Journal of medicinal chemistry, 2015).
“And” between values parts separate entries of the source, which are not always exact repeats. Identical values can stand only once.

How the values were obtained:
DBT glioma cells = assay: Competitive amino acid cell uptake assays; type: cell-based, mouse; conditions: 60 s, 37 °C
How it was run: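 Mouse DBT glioma cells were seeded at 1 × 10⁵ cells/well and grown 48 h in 10% FBS DMEM under 5% CO₂. Cells were washed twice in 37 °C buffer, then exposed for 60 s at 37 °C, pH 7.40, to the radiotracer. Buffers were Na phosphate-buffered saline or choline-substituted Na-free buffer. Controls had 10 mM sucrose; BCH was 10 mM. Cells were washed with ice-cold buffer, lysed in 0.2% SDS/0.2 M NaOH, γ-counted, and normalized to added activity and BCA protein. Values are % of control, triplicate × two plates.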

[1] = test system: BALB/c Mice with Subcutaneous Flank DBT Tumors; assay: Whole body biodistribution in mice with subcutaneous DBT gliomas; type: in vivo, mouse; conditions: for biodistribution, tumor uptake: subcutaneous DBT tumor
How it was run: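 Male BALB/c mice carried subcutaneous flank DBT tumors (5 × 10⁵ cells) and were used at day 14. Under 1% isoflurane–oxygen, each received ~56 μCi (2.07 MBq) of ⁷⁶Br-labelled or 45 μCi (1.67 MBq) of ¹²³I-labelled test compound by tail vein in 0.9% saline. Mice were killed at 5 min, 30 min, 1, 3 and 24 h (n = 4 per time). Tissues were weighed and γ-counted with decay correction, giving % ID/g.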

[2] = test system: mice with intracranial DBT gliomas; assay: Small animal PET/CT imaging in mice with intracranial DBT gliomas; type: in vivo, mouse; conditions: PET; for SUV tumor uptake: intracranial DBT tumor
How it was run: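 Four male BALB/c mice carried intracranial DBT gliomas (1 × 10⁴ cells, right mid-cerebrum) and were imaged 14 days after implantation. Under 1% isoflurane–oxygen, each received ~55 μCi (~2.04 MBq) of ⁷⁶Br-labelled test compound by tail vein in 0.9% saline. Imaging was dynamic PET/CT for 0–60 min, then 15-min static scans at 3 and 24 h. Read-out was SUV. Tumors were confirmed afterwards by H&E on fixed brains.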

[3] = 50–60 min (summed) after injection

## C[C@](N)(/C=C/[76Br])C(=O)O [[^76Br]5, (S)-amino-2-methyl-4-[^76Br]-bromo-3-(E)-butenoic acid]
DBT glioma cells; Na BCH condition (BCH 10 mM, system L inhibitor, sodium buffer)
  uptake relative to control: 43 ± 8.5%
DBT glioma cells; choline + BCH (sodium-free, Cho-BCH)
  uptake compared to sodium control: 25 ± 4.1%
DBT glioma cells; choline control (sodium-free, Cho-sucrose)
  uptake compared to the sodium control: 46 ± 10%
DBT glioma cells; in the presence of MeAIB (10 mM, system A inhibitor), sodium buffer
  uptake relative to the control: 56 ± 12%
[1]; 5 min after i.v. injection
  biodistribution, blood: 5.75 ± 0.44 % ID/g
  biodistribution, bone: 2.13 ± 0.43 % ID/g
  biodistribution, brain: 0.54 ± 0.04 % ID/g
  biodistribution, fat: 1.36 ± 0.38 % ID/g
  biodistribution, heart: 2.92 ± 0.29 % ID/g
  biodistribution, kidney: 47.50 ± 4.26 % ID/g
  biodistribution, liver (all): 4.57 ± 0.27 % ID/g
  biodistribution, lung: 6.20 ± 0.41 % ID/g
  biodistribution, muscle: 1.54 ± 0.18 % ID/g
  biodistribution, pancreas: 27.0 ± 7.2 % ID/g and 27.04 ± 7.15 % ID/g
  biodistribution, spleen: 8.20 ± 0.71 % ID/g
  biodistribution, tumor uptake: 2.5 ± 0.64 % ID/g and 2.52 ± 0.64 % ID/g
[1]; 30 min after i.v. injection
  biodistribution, blood: 1.66 ± 0.16 % ID/g
  biodistribution, bone: 1.95 ± 0.29 % ID/g
  biodistribution, brain: 0.42 ± 0.02 % ID/g
  biodistribution, fat: 0.85 ± 0.71 % ID/g
  biodistribution, heart: 2.21 ± 0.18 % ID/g
  biodistribution, kidney: 8.95 ± 0.91 % ID/g
  biodistribution, liver (all): 1.63 ± 0.33 % ID/g
  biodistribution, lung: 1.73 ± 0.16 % ID/g
  biodistribution, muscle: 1.75 ± 0.77 % ID/g
  biodistribution, pancreas: 24.35 ± 4.06 % ID/g
  biodistribution, spleen: 4.05 ± 0.55 % ID/g
  biodistribution, tumor uptake: 3.8 ± 0.95 % ID/g and 3.79 ± 0.95 % ID/g
[1]; 1 h after i.v. injection
  biodistribution, blood: 1.22 ± 0.19 % ID/g
  biodistribution, bone: 1.18 ± 0.64 % ID/g
  biodistribution, brain: 0.38 ± 0.04 % ID/g
  biodistribution, fat: 0.31 ± 0.20 % ID/g
  biodistribution, heart: 1.67 ± 0.27 % ID/g
  biodistribution, kidney: 5.49 ± 0.98 % ID/g
  biodistribution, liver (all): 1.03 ± 0.48 % ID/g
  biodistribution, lung: 1.15 ± 0.22 % ID/g
  biodistribution, muscle: 0.98 ± 0.12 % ID/g
  biodistribution, pancreas: 14.31 ± 8.12 % ID/g
  biodistribution, spleen: 2.30 ± 0.82 % ID/g
  biodistribution, tumor uptake: 3.7 ± 0.4 % ID/g and 3.72 ± 0.43 % ID/g
[1]; 3 h after i.v. injection
  biodistribution, blood: 0.87 ± 0.44 % ID/g
  biodistribution, bone: 0.46 ± 0.20 % ID/g
  biodistribution, brain: 0.31 ± 0.06 % ID/g
  biodistribution, fat: 0.17 ± 0.04 % ID/g
  biodistribution, heart: 0.67 ± 0.15 % ID/g
  biodistribution, kidney: 1.29 ± 0.43 % ID/g
  biodistribution, liver (all): 0.34 ± 0.09 % ID/g
  biodistribution, lung: 0.54 ± 0.07 % ID/g
  biodistribution, muscle: 0.4 ± 0.20 % ID/g
  biodistribution, pancreas: 2.48 ± 1.17 % ID/g
  biodistribution, spleen: 0.59 ± 0.21 % ID/g
  biodistribution, tumor uptake: 1.65 ± 0.40 % ID/g
[1]; 24 h after i.v. injection
  biodistribution, blood: 0.37 ± 0.04 % ID/g
  biodistribution, bone: 0.1 ± 0.04 % ID/g
  biodistribution, brain: 0.09 ± 0.01 % ID/g
  biodistribution, fat: 0.04 ± 0.01 % ID/g
  biodistribution, heart: 0.13 ± 0.02 % ID/g
  biodistribution, kidney: 0.23 ± 0.02 % ID/g
  biodistribution, liver (all): 0.1 ± 0.02 % ID/g
  biodistribution, lung: 0.27 ± 0.05 % ID/g
  biodistribution, muscle: 0.08 ± 0.01 % ID/g
  biodistribution, pancreas: 0.17 ± 0.02 % ID/g
  biodistribution, spleen: 0.18 ± 0.03 % ID/g
  biodistribution, tumor uptake: 0.25 ± 0.03 % ID/g
[1]; normal brain, through 3 h after injection
  brain uptake, fold higher than with [^123I]8: 2- to 3 fold
[1]; subcutaneous DBT tumors, around 30 min to an hour postinjection
  maximal tumor uptake: 3.7–3.8 % ID/g
[1]; thyroid, 5 min after i.v. injection
  biodistribution, thyroid: 3.60 ± 0.69 % ID/g
[1]; thyroid, 5 min after injection
  thyroid uptake: 3.6 ± 0.7 % ID/organ
[1]; thyroid, 30 min after i.v. injection
  biodistribution, thyroid: 1.63 ± 0.12 % ID/g
[1]; thyroid, 1 h after i.v. injection
  biodistribution, thyroid: 1.26 ± 0.18 % ID/g
[1]; thyroid, 3 h after i.v. injection
  biodistribution, thyroid: 0.53 ± 0.08 % ID/g
[1]; thyroid, 24 h after i.v. injection
  biodistribution, thyroid: 0.17 ± 0.06 % ID/g
[2]; [3]
  tumor/brain SUV ratio: 1.70 ± 0.26
  SUV tumor uptake: 0.63 ± 0.06
[2]; 3 h after injection
  tumor/brain SUV ratio: 2.67 ± 0.15
  SUV tumor uptake: 0.70 ± 0.13
[2]; 24 h after injection
  tumor/brain SUV ratio: 3.05 ± 0.30
